From ChEMBL document CHEMBL1141526, “3-Amino-1,5-benzodiazepinones: potent, state-dependent sodium channel blockers with anti-epileptic activity” (Bioorg Med Chem Lett, 2008) come the findings set out here.

Data set [1] concerns hERG (Potassium voltage-gated channel subfamily H member 2, Homo sapiens). The data set can be described thus: Displacement of [35S]MK-0499 from human hERG potassium channel at 1 uM.
Data set [2] has the same test system. The data set can be described thus: Displacement of [35S]MK-0499 from human hERG potassium channel at 10 uM.
Data set [3] has as its target T1, Sodium channel protein type 9 subunit alpha (Homo sapiens, UniProt Q15858). The data set can be described thus: Inhibition of human Nav1.7 sodium channel expressed in HEK293 cells by FRET assay. The class given is cell-based. The method in brief: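 HEK-293 cells stably expressing hNav1.7 were used in a functional membrane-potential assay. Channel block was read as FRET between two membrane-associated dyes; the value is reported as IC50.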
Target sequence in this assay (Q15858 whole entry): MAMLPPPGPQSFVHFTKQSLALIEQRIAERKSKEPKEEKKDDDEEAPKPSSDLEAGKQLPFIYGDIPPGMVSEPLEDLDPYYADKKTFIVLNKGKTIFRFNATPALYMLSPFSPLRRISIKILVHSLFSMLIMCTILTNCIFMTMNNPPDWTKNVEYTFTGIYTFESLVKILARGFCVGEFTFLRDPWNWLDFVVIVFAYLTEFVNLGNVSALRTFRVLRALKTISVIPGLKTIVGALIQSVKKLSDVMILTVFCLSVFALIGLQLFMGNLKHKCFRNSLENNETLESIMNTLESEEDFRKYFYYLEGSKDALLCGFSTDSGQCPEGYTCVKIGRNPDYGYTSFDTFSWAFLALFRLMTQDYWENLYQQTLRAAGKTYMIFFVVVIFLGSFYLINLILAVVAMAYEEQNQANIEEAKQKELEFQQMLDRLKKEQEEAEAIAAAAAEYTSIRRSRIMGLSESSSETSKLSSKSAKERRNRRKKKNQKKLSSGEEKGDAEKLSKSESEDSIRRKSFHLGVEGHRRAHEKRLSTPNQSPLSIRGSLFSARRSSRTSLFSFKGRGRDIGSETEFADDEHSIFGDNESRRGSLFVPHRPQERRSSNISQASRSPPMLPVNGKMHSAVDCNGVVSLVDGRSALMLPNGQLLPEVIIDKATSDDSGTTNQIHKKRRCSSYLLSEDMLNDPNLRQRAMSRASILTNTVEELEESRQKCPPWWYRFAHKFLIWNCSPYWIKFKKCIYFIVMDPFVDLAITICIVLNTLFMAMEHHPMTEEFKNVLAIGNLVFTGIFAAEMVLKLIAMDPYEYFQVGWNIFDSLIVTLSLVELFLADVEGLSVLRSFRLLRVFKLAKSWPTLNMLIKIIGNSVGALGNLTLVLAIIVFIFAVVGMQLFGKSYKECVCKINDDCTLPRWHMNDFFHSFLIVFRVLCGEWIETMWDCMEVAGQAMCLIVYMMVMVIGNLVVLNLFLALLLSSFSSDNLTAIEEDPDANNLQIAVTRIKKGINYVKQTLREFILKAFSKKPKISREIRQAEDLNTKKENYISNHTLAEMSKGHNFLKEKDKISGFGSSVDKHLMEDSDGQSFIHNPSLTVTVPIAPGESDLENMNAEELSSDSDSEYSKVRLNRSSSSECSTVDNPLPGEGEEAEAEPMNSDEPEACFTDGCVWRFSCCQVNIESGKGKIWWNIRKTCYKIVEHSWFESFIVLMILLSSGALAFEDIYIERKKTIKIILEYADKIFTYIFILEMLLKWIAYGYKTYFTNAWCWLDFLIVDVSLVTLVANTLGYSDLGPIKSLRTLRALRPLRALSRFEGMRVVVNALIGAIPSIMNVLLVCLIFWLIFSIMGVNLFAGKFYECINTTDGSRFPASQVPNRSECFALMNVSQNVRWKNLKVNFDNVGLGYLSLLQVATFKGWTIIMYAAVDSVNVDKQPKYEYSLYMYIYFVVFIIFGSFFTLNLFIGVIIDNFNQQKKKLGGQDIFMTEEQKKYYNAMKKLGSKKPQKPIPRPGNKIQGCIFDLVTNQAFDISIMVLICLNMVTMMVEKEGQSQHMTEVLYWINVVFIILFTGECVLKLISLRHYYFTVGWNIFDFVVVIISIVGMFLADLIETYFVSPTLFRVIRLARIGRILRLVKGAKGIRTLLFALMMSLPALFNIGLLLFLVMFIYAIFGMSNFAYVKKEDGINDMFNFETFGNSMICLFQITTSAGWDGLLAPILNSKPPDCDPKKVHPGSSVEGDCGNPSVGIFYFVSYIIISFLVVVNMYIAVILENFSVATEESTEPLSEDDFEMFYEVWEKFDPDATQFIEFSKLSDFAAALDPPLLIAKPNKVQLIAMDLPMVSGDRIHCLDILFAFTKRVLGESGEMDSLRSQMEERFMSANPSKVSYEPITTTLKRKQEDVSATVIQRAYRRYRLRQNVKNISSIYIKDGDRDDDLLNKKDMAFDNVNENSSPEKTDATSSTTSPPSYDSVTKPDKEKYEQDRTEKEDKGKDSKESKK

Data set [4] in a line: Cmax in Sprague-Dawley rat at 3.0 mg/kg, po. As to conditions: in vivo.
Data set [5] is described as follows: Half life in Sprague-Dawley rat at 1.0 mg/kg, iv. Set-up: dose 1 mg/kg, route intravenous. The class given is ADME, organism-based. As to conditions: in vivo. In outline:
(§1)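 Fasted male Sprague–Dawley rats (n = 3 per route) received 1.0 mg/kg iv through a femoral vein cannula or 3.0 mg/kg po by gavage. Compound was formulated at 1.5 mg/mL in PEG300/water or DMSO/PEG300/water. Serial blood sampled at 5 min (iv only), 15 and 30 min, and 1, 2, 4, 6, 8 h. Plasma was acetonitrile-precipitated and measured by LC–MS/MS.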

A short description of data set [6]: Oral bioavailability in Sprague-Dawley rat at 3.0 mg/kg. To be noted: in vivo. The data set is classed as ADME, organism-based. In outline: as §1
The nature of data set [7]: Clearance in Sprague-Dawley rat at 1.0 mg/kg, iv. The class given is ADME, organism-based. More on the design: dose 1 mg/kg, route intravenous. To be noted: in vivo. In outline: as §1
The test system of another data set is Mus musculus. The data set can be described thus: Anticonvulsant activity in C57BL6J mouse assessed as prevention of shock-induced tonic-clonic seizures at 3 mg/kg, po after 30 mins. To be noted: for ED50: 0.5 h. The data set is classed as functional. In outline: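 Male C57BL6J mice, 14 weeks old. Dosed 3 mg/kg by gavage in 5% EtOH + 10% Tween 80 + 85% water, sonicated, 2 mL/kg. Maximal electroshock via auricular electrodes 30 min post-dose: 100 Hz, 0.7 ms pulse width, 0.5 s duration, 18 mA. Read-out was protection from tonic–clonic seizures; n = 10.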

The target in data set [8] is T1, Sodium channel protein type 9 subunit alpha. To be noted: HEK293, 1 uM.
Target sequence in this assay (Q15858 whole entry, looked up): as the sequence (Q15858 whole entry) above
Data set [9] shares this target. Briefly: Inhibition of human Nav1.7 sodium channel expressed in HEK293 cells at a membrane potential of -70 mV by whole cell voltage clamp technique. The class given is cell-based. In outline:
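Whole-cell voltage clamp on HEK-293 cells stably expressing hNav1.7. Peak current evoked by 20 ms depolarizations from −70 mV. Bath: 40 mM NaCl, 120 mM NMDG–Cl, 1 mM KCl, 2.7 mM CaCl2, 0.5 mM MgCl2, 10 mM NMDG–Hepes, pH 7.4. Pipette: Cs–methanesulfonate/CsCl/CsF/BAPTA-based, pH 7.4. Junction potentials (<4 mV) were not corrected.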
Target sequence in this assay (Q15858 whole entry): as above

Data set [10] shares this target. To be noted: HEK293.
Target sequence in this assay (Q15858 whole entry, looked up): as the sequence (Q15858 whole entry) above

Activity calls are given as the source filed them. No cut-off for these calls is given here.

With `CN1C[C@@H](NC(=O)[C@@H](Cc2ccccc2F)NC(=O)OC(C)(C)C)C(=O)N(C)c2ccccc21`, the inhibition in data set [1] is 0%; in [2], 7%. The half-inhibitory concentration (IC50) in data set [3] turned out to be 142 nM.
Turning to `CC(C)(C)OC(=O)N[C@H](Cc1cc(C(F)(F)F)ccc1C(F)(F)F)C(=O)N[C@@H]1CN(CC2CC2)c2ccccc2N(CC(F)(F)F)C1=O`, the inhibition in [2] was determined as 6%. This compound also registered an IC50 in data set [3] of 120 nM.
As for `CN1C(=O)[C@H](NC(=O)[C@@H](Cc2ccccc2F)NC(=O)OC(C)(C)C)CN(CC2CCCCC2)c2ccccc21`, the values for the inhibition in data set [1] and in data set [2] were 17% and 43%, respectively. For the same compound, the IC50 in data set [3] is 188 nM.
As for `CC(C)N1C(=O)[C@H](NC(=O)[C@@H](Cc2ccccc2OC(F)(F)F)NC(=O)OC(C)(C)C)CN(CC2CC2)c2ccccc21`, the Cmax in data set [4] worked out at 40 nM. In data set [5], this compound gave a half-life of 2.4 h. In data set [2], this compound registered an inhibition of 35%. In [6], this compound had a bioavailability of 4%. This compound came in with an IC50 in data set [3] of 75 nM. The compound also came in with a clearance in data set [7] of 30 mL/min/kg.
In turn, `CC(C)N1C(=O)[C@H](NC(=O)[C@@H](Cc2cccc(F)c2)NC(=O)OC(C)(C)C)CN(CC2CC2)c2ccccc21` registered an inhibition in data set [2] of 17%. The same compound came in with an IC50 in data set [3] of 96 nM.
With `CN1C(=O)[C@H](NC(=O)[C@@H](Cc2ccccc2F)NC(=O)OC(C)(C)C)CN(CC2CC2)c2ccccc21`, in data set [3], the IC50 turned out to be 49 nM.
Regarding `NC(=O)N1c2ccccc2C=Cc2ccccc21` [CARBAMAZEPINE], the ED50 in the data set with Mus musculus was found to be 3.4 mg/kg.
`CC(C)(C)OC(=O)N[C@H](Cc1ccccc1OC(F)(F)F)C(=O)N[C@@H]1CN(CC2CC2)c2ccccc2N(CC(F)(F)F)C1=O`: half-maximal inhibition in data set [3] (IC50) required 73 nM.
For the compound `CN1C(=O)[C@H](NC(=O)[C@@H](Cc2ccccc2F)NC(=O)OC(C)(C)C)CN(Cc2ccccc2)c2ccccc21`, the inhibition in data set [1] was found to be 14%; in data set [2], 84%. The compound further showed an IC50 in [3] of 25 nM.
On to `CC(C)(C)OC(=O)N[C@H](Cc1ccc(F)cc1)C(=O)N[C@@H]1CN(CC2CC2)c2ccccc2N(CC(F)(F)F)C1=O`, for which half-maximal inhibition in [3] (IC50) was put at 219 nM.
In turn, `CC(C)N1C(=O)[C@H](NC(=O)[C@@H](Cc2ccc(F)cc2)NC(=O)OC(C)(C)C)CN(CC2CC2)c2ccccc21` gave an IC50 in data set [3] of 196 nM. This IC50 and that of the compound before are within 1.5-fold of each other.
Regarding `CC(C)N1C(=O)[C@H](NC(=O)[C@@H](Cc2ccccc2F)NC(=O)OC(C)(C)C)CN(CC2CC2)c2ccccc21` (stereo in doubt; 22) [listing 1 of 2 here], the inhibition in data set [2] was found to be 32%.
In [2], `CC(C)(C)OC(=O)N[C@H](Cc1cccc(F)c1)C(=O)N[C@@H]1CN(CC2CC2)c2ccccc2N(CC(F)(F)F)C1=O` displayed an inhibition of 17%. The compound also came in with an IC50 in [3] of 142 nM.
Turning to `Nc1nnc(-c2cccc(Cl)c2Cl)c(N)n1` [LAMOTRIGINE], the ED50 with Mus musculus is 2.2 mg/kg.
For `CN1C(=O)[C@H](NC(=O)[C@@H](Cc2ccccc2F)NC(=O)OC(C)(C)C)CNc2ccccc21`, the inhibition in data set [1] was 0%; in [2], 25%. In addition, half-maximal inhibition in data set [3] (IC50) required 409 nM.
For the compound `CC(C)N1C(=O)[C@H](NC(=O)[C@@H](Cc2ccccc2C(F)(F)F)NC(=O)OC(C)(C)C)CN(CC2CC2)c2ccccc21`, the peak level in [4] (Cmax) was 150 nM. This compound also gave a half-life in data set [5] of 2.5 h. Moreover, the bioavailability in data set [6] is 9%. The same compound came in with a half-inhibitory concentration (IC50) in data set [3] of 149 nM. Moreover, the clearance in data set [7] came out at 23 mL/min/kg.
`CC(C)N1C(=O)[C@H](NC(=O)[C@@H](Cc2ccccc2F)NC(=O)OC(C)(C)C)CN(CC2CC2)c2ccccc21` (stereo in doubt; 22) [listing 2 of 2 here] had an IC50 in data set [3] of 102 nM.
`CN1C(=O)[C@H](NC(=O)[C@@H](Cc2ccccc2F)NC(=O)OC(C)(C)C)CN(CC(F)(F)F)c2ccccc21`: the inhibition in data set [1] came to 36%; in [2] it was 62%. Moreover, in data set [3], the half-maximal inhibitory concentration (IC50) is 47 nM.
For `CN1C(=O)[C@H](NC(=O)[C@@H](Cc2ccccc2F)NC(=O)OC(C)(C)C)CN(CC2CCC2)c2ccccc21` the same measures were 20%, 65% and 81 nM.
In data set [2], `CC(C)N1C(=O)[C@H](NC(=O)[C@@H](Cc2c(F)cccc2F)NC(=O)OC(C)(C)C)CN(CC2CC2)c2ccccc21` registered an inhibition of 25%. The same compound had an IC50 in data set [3] of 97 nM.
`CC(C)N1C(=O)[C@H](NC(=O)[C@@H](Cc2ccccc2F)NC(=O)OC(C)(C)C)CN(CC2CC2)c2ccccc21` (stereo in doubt; 14) [listing 1 of 2 here] gave an IC50 in data set [3] (hek293) of 102 nM.
`CC(C)(C)OC(=O)N[C@H](Cc1ccccc1C(F)(F)F)C(=O)N[C@@H]1CN(CC2CC2)c2ccccc2N(CC(F)(F)F)C1=O` registered a Cmax in data set [4] of 60 nM. In data set [5], this compound gave a half-life of 2.4 h. In data set [2], this compound returned an inhibition of 11%. Besides, in data set [6], the bioavailability amounted to 10%. The compound also showed a 50% inhibitory concentration (IC50) in data set [3] of 131 nM. Also, the clearance in data set [7] was found to be 51 mL/min/kg.
For the compound `CC(C)N1C(=O)[C@H](NC(=O)[C@@H](Cc2ccccc2F)NC(=O)OC(C)(C)C)CN(CC2CC2)c2ccccc21` (stereo in doubt; 14) [listing 2 of 2 here], the inhibition in [1] is 7%; in data set [2], 33%.
Compound `CC(C)N1C(=O)[C@H](NC(=O)[C@@H](Cc2ccccc2)NC(=O)OC(C)(C)C)CN(CC2CC2)c2ccccc21` yielded an inhibition in data set [2] of 42%. In data set [3], this compound displayed an IC50 of 52 nM.
In turn, `CC(C)(C)OC(=O)N[C@H](Cc1ccccc1)C(=O)N[C@@H]1CN(CC2CC2)c2ccccc2N(CC(F)(F)F)C1=O` showed an inhibition in data set [8] of less than 10%. This compound also had a peak concentration (Cmax) in data set [4] of 30 nM. Further, the half-life in [5] was 3.1 h. Moreover, in [9], the IC50 was found to be 1.54 nM and the inhibitory constant (Ki) was 0.63 nM. In [6], this compound displayed a bioavailability of 5%. Further, the outcome with Mus musculus was Active. The compound further returned a 50% inhibitory concentration (IC50) in data set [3] of 30 nM. This compound also displayed a Kr in data set [10] of more than 5 µM. This compound also yielded a clearance in [7] of 48 mL/min/kg.
Regarding `CC(C)(C)OC(=O)N[C@H](Cc1ccccc1F)C(=O)N[C@@H]1CN(CC2CC2)c2ccccc2N(CC(F)(F)F)C1=O`, the inhibition was determined as 7% in data set [1] and 20% in [2]. The midpoint of inhibition in data set [3], the IC50, lay at 101 nM.
